Assays:
[1] = Cytotoxicity against human MRC5 cells assessed as inhibition of cell proliferation measured after 72 hrs by MTT assay; format: toxicity, cell-based
Procedure, shortened: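 SV-40 transformed fetal lung fibroblasts kept in DMEM with 10% hiFBS and penicillin/streptomycin at 37 °C, 5% CO₂. Cells trypsinized, seeded at 4 x 10⁴ cell/ml and exposed to increasing concentrations for 72 h at 37 °C. Viability read by colorimetric MTT. EC₅₀ taken as the concentration reducing growth by 50% versus untreated cells.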

[2] = tested on: Trypanosoma brucei brucei; assay: Antitrypanosomal activity against bloodstream form of Trypanosoma brucei brucei S16 assessed as inhibition of proliferation measured after 72 hrs by alamarBlue assay; format: functional; conditions: S16, 72 h
Procedure, shortened: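 Bloodstream forms cultured in HMI-9 with 10% hiFBS at 37 °C, 5% CO₂. Seeded at 1 × 10⁴ per mL with increasing compound concentrations for 72 h under the same conditions. Proliferation read by alamarBlue fluorescence, excitation 550 nm and emission 590 nm.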

[3] = Selectivity index, ratio of IC50 for human MRC5 cells to IC50 for bloodstream form of Trypanosoma brucei brucei S16; format: toxicity, cell-based; conditions: read-out: Ratio IC50
[4] = tested on: Trypanosoma brucei brucei; assay: Potency index, ratio of IC50 for hydroxytyrosol to IC50 for test compound against bloodstream form of Trypanosoma brucei brucei S16; format: functional
[5] = tested on: Leishmania donovani; assay: Antileishmanial activity against Leishmania donovani MHOM/ET/67/HU3 axenic amastigotes at 20 uM after 72 hrs by resazurin-based assay relative to control; format: functional; conditions: MHOM/ET/67/HU3, 72 h
Procedure, shortened: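 Axenic amastigotes grown in Schneider medium with 20% hiFBS, pH 5.4, 37 °C, 5% CO₂. 10⁶ parasites/ml exposed to a single 20 μM concentration for 72 h at 37 °C. Viability read by resazurin assay, reported as percent inhibition.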

[6] = tested on: Leishmania donovani; assay: Antileishmanial activity against Leishmania donovani MHOM/ET/67/HU3 intracellular amastigotes infected in human THP1 cells after 72 hrs by luciferase coupled luminescence assay; format: functional, cell-based; conditions: MHOM/ET/67/HU3, THP-1, 72 h
Procedure, shortened: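 Luciferase-expressing parasite line. THP-1 cells differentiated with 20 ng/mL PMA for 48 h, then 24 h in fresh medium, seeded at 3x10⁴ macrophages/well and infected with late-stage promastigotes at a macrophage:parasite ratio of 1:10. Infected cultures exposed to a range of concentrations in RPMI 1640 with 10% hiFBS at 37 °C, 5% CO₂ for 72 h, then lysed. Luminescence read as intracellular parasite growth.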

[7] = Selectivity index, ratio of IC50 for human MRC5 cells to IC50 for intracellular amastigotes of Leishmania donovani MHOM/ET/67/HU3 infected in human THP1 cells; format: toxicity, cell-based; conditions: read-out: Ratio IC50
[8] = tested on: Trypanosoma brucei brucei; assay: Potency index, ratio of IC50 for tyrosol to IC50 for test compound against bloodstream form of Trypanosoma brucei brucei S16; format: functional
[9] = tested on: Leishmania donovani; assay: Potency index, ratio of IC50 for tyrosol to IC50 for test compound against intracellular amastigotes of Leishmania donovani MHOM/ET/67/HU3 infected in human THP1 cells; format: functional, THP-1
[10] = tested on: Trypanosoma brucei rhodesiense; assay: Antitrypanosomal activity against Trypanosoma brucei rhodesiense; format: functional
[11] = tested on: Leishmania donovani; assay: Antileishmanial activity against Leishmania donovani MON-2 MHOM/IN/1996/THAK35 amastigotes infected in mouse J774A.1 cells after 72 hrs by alamarBlue assay; format: functional, cell-based; conditions: MON-2 MHOM/IN/1996/THAK35, J774.A1, 72 h
[12] = tested on: Leishmania major; assay: Leishmanicidal activity against Leishmania major MHOM/TN/95/GLC94 promastigotes after 24 hrs by MTT assay; format: functional; conditions: MHOM/TN/95/GLC94, 24 h
[13] = tested on: Leishmania infantum; assay: Leishmanicidal activity against Leishmania infantum MHOM/TN/94/LV50 promastigotes after 24 hrs by MTT assay; format: functional; conditions: MHOM/TN/94/LV50, 24 h

Structure (SMILES) | IC50 [2] [µM] | IC50 [6] [µM] | IC50 [10] [µM] | IC50 at 72 h [1] [µM] | selectivity ratio [3] | Ratio IC50 [4] | inhibition at 20 µM [5] [%] | selectivity ratio [7] | Ratio IC50 [8] | Ratio IC50 [9] | IC50 [11] [µM] | IC50 [12] [µM] | IC50 [13] [µM]
CCCCCCCCCCCC(=O)OCCc1ccc2c(c1)OCO2 | > 10 |  |  | > 50 | > 5 | >5 |  |  |  |  |  |  | 
CCCCCCCCCCCCSCCc1ccc(OCc2ccc(OC)cc2)c(OCc2ccc(OC)cc2)c1 | > 10 |  |  | > 50 | > 5 | 5 |  |  |  |  |  |  | 
CCCCCCCC(=O)OCCc1ccc(O)c(O)c1 | 9.6 | > 10 |  | 104 | 11 | 5 | 45 | 10.3 |  |  |  |  | 
CCCCCCCC(=O)OCCc1ccc(O)cc1 | 56.8 | > 10 |  | 133 | 2.3 |  | 46 | 13.3 | 0.22 | 1 |  |  | 
OCCc1ccc(O)cc1 [TYROSOL] | > 10 | > 10 | > 15 | > 500 | > 5 |  | 50 | 5 |  |  |  |  | 
O=S(=O)([O-])Oc1ccc(CCO)cc1.[K+] | 41.6 |  |  | 106 | 2.6 |  | 36 |  | 0.16 |  |  |  | 
O=C(O)[C@H]1O[C@@H](Oc2ccc(CCO)cc2)[C@H](O)[C@@H](O)[C@@H]1O | 61.5 |  |  | 110 | 1.8 |  | 36 |  | 0.17 |  |  |  | 
Oc1ccc(CCN=C=S)cc1O | 9.87 |  |  | 21.1 | 2 | 5 |  |  |  |  |  |  | 
CC(=O)OCCc1ccc(O)c(O)c1 | 43.4 | > 10 |  | > 50 | > 1 | 1 | 48 |  |  |  |  |  | 
CCCCCCCCCC(=O)OCCc1ccc2c(c1)OCO2 | > 10 |  |  | > 50 | > 5 | >5 |  |  |  |  |  |  | 
CCCCCCCCCCCCSCCc1ccc(OCc2ccccc2)c(OCc2ccccc2)c1 | > 10 |  |  | > 50 | > 5 | 5 |  |  |  |  |  |  | 
CCCCCCCCCCOCCc1ccc(OCc2ccccc2)c(OCc2ccccc2)c1 | > 10 |  |  | > 50 | > 5 | >5 |  |  |  |  |  |  | 
OCCc1ccc(O)c(O)c1 [HYDROXYTYROSOL] | 47.5 |  |  | > 50 | > 1 |  | 0 |  |  |  | 393 |  | 
CCCCCCCCCCOCCc1ccc(OCc2ccc(OC)cc2)c(OCc2ccc(OC)cc2)c1 | > 10 |  |  | > 50 | > 5 | >5 |  |  |  |  |  |  | 
CCCCCCCCCCCC(=O)OCCc1ccc(O)cc1 | 16.2 |  |  | 67.2 | 4.1 |  | 32 |  | 0.52 |  |  |  | 
CCCCCCCCCC(=O)OCCc1ccc(O)cc1 | 81.4 |  |  | 172 | 2.1 |  | 34 |  | 0.16 |  |  | 65 | 132
C[C@@H]1[C@H](O)[C@@H](C)/C=C/C=C/C=C/C=C/C=C/C=C/C=C/[C@H](O[C@@H]2O[C@H](C)[C@@H](O)[C@H](N)[C@@H]2O)C[C@@H]2O[C@](O)(C[C@@H](O)C[C@@H](O)[C@H](O)CC[C@@H](O)C[C@@H](O)CC(=O)O[C@H]1C)C[C@H](O)[C@H]2C(=O)O [AMPHOTERICIN B] |  | 0.1 |  |  |  |  |  |  |  |  |  |  | 
CCCCCC(=O)OCCc1ccc(O)cc1 | 59.1 | > 10 |  | 166 | 2.8 |  | 44 | 16.6 | 0.16 | 1 |  |  | 
CCCCCCCCCC(=O)NCCc1ccc(O)c(O)c1 | > 10 |  |  | > 50 | > 5 | 5 |  |  |  |  |  |  | 
CC(=O)OCCc1ccc(O)cc1 | 79.4 |  |  | 114 | 1.4 |  | 28 |  | 0.13 |  |  |  | 
NCCc1ccc(O)c(O)c1 [DOPAMINE] | > 10 |  |  | 68.9 | 7 | 5 |  |  |  |  |  |  | 

Continued by falling IC50 [2], values first:

IC50 [2] [µM] | IC50 [6] [µM] | IC50 [10] [µM] | Structure (SMILES) | IC50 at 72 h [1] [µM] | selectivity ratio [3] | Ratio IC50 [4] | inhibition at 20 µM [5] [%] | selectivity ratio [7] | Ratio IC50 [8] | Ratio IC50 [9] | IC50 [11] [µM] | IC50 [12] [µM] | IC50 [13] [µM]
9.4 | > 10 |  | CCCC(=O)OCCc1ccc(O)c(O)c1 [HYDROXYTYROSOL BUTANOATE] | 71.5 | 8 | 5 | 48 | 7.1 |  |  |  |  | 
8.74 |  |  | CCCCCCCCCCCC(=O)NCCc1ccc(O)c(O)c1 | > 50 | > 5 | 5 |  |  |  |  |  |  | 
2.43 | > 10 |  | CCCCCCCCCCCCCCCC(=O)OCCc1ccc(O)c(O)c1 [HYDROXYTYROSOL PALMITATE] | > 50 | > 21 | 20 | 52 |  |  |  |  |  | 
2.29 | > 10 |  | CCCCCCCCCCCCCC(=O)OCCc1ccc(O)c(O)c1 | > 50 | > 22 | 21 | 53 |  |  |  |  |  | 
1.29 |  |  | CCCCCCCCCCOCCc1ccc(O)c(O)c1 | > 50 | > 38 | 37 |  |  |  |  |  |  | 
0.77 |  |  | CCCCCCCCCCCCNC(=S)NCCc1ccc(O)c(O)c1 | 2.96 | 4 | 62 |  |  |  |  |  |  | 
0.74 |  |  | CCCCCCCCCCNC(=S)NCCc1ccc(O)c(O)c1 | 24.8 | 33 | 64 |  |  |  |  |  |  | 
0.63 |  |  | CCCCCCCCCCCCOCCc1ccc(O)c(O)c1 | 13.2 | 21 | 75 |  |  |  |  |  |  | 
0.6 | 8.44 |  | CCCCCCCCCC(=O)OCCc1ccc(O)c(O)c1 [HYDROXYTYROSOL DECANOATE] | 71.1 | 118 | 79 | 54 | 8.4 |  |  |  |  | 
0.36 | > 10 |  | CCCCCCCCCCCC(=O)OCCc1ccc(O)c(O)c1 | 38.1 | 101 to 106 | 132 | 56 |  |  |  |  |  | 
0.038 |  |  | Cc1ccc(C(=O)Nc2ccc(S(=O)(=O)O)c3cc(S(=O)(=O)O)cc(S(=O)(=O)O)c23)cc1NC(=O)c1cccc(NC(=O)Nc2cccc(C(=O)Nc3cc(C(=O)Nc4ccc(S(=O)(=O)O)c5cc(S(=O)(=O)O)cc(S(=O)(=O)O)c45)ccc3C)c2)c1 [SURAMIN] |  |  |  |  |  |  |  |  |  | 

From ChEMBL document CHEMBL3856184, “Tyrosol and hydroxytyrosol derivatives as antitrypanosomal and antileishmanial agents” (Eur J Med Chem, 2016)
